Results from ChEMBL document CHEMBL2311288, “Discovery of liver-targeted inhibitors of stearoyl-CoA desaturase (SCD1)” (Bioorg Med Chem Lett, 2013).
One block for each compound: values may come before it.

Legend:
[1] = Drug level in liver in rat at 10 mg/kg measured after 6 hrs; format: ADME, organism-based; parameters: dose 10 mg/kg; settings: read-out: Drug uptake
Procedure, shortened: (§1)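 Rats were given a single 10 mg/kg dose. Plasma exposure (AUC, Cmax) was determined, and drug concentrations in plasma, brain and liver were measured at 6 h post-dose. The liver/plasma ratio was taken from the 6 h levels.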

[2] = Ratio of drug level in liver to plasma of rat at 10 mg/kg measured after 6 hrs; format: ADME, organism-based; parameters: dose 10 mg/kg; procedure, shortened: as §1
[3] = Cmax in rat at 10 mg/kg; format: ADME, organism-based; parameters: dose 10 mg/kg; settings: in vivo; procedure, shortened: as §1
[4] = Plasma concentration in rat at 10 mg/kg measured after 6 hrs; format: ADME, organism-based; parameters: dose 10 mg/kg; procedure, shortened: as §1
[5] = target: T1, Acyl-CoA desaturase 1 (Rattus norvegicus, UniProt P07308); assay: Inhibition of rat SCD1 by rat microsomal assay
T1 sequence (P07308 whole entry): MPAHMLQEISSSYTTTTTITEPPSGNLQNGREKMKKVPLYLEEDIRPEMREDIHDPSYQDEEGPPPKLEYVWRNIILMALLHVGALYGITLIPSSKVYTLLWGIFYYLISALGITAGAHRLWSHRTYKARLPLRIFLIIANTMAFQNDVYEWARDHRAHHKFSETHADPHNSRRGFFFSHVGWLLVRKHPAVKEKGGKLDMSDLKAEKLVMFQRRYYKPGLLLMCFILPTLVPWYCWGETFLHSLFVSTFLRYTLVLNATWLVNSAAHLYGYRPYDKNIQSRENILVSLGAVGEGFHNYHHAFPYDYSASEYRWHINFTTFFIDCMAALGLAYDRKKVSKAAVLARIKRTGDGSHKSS
Procedure, shortened: (§2)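 Microsomal desaturase activity was measured in 100 mM Tris HCl pH 7.3 with 2 mM NADH and [9,10-3H]stearoyl-CoA for 15 min at room temperature. The reaction was stopped on ice with trichloroacetic acid, then passed through activated charcoal, and tritium in the filtrate was counted. Compounds were tested in 2% DMSO final. Percent inhibition = (total−sample)/(total−blank)×100, with the blank set by 10⁻⁴ M of a standard inhibitor.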

[6] = system: Rattus norvegicus; assay: AUC in rat at 10 mg/kg; format: ADME, organism-based, Plasma; parameters: dose 10 mg/kg; settings: in vivo; procedure, shortened: as §1
[7] = target: T2, Acyl-CoA desaturase 1 (Mus musculus, UniProt P13516); assay: Inhibition of mouse SCD1; procedure, shortened: as §2
T2 sequence (P13516 whole entry): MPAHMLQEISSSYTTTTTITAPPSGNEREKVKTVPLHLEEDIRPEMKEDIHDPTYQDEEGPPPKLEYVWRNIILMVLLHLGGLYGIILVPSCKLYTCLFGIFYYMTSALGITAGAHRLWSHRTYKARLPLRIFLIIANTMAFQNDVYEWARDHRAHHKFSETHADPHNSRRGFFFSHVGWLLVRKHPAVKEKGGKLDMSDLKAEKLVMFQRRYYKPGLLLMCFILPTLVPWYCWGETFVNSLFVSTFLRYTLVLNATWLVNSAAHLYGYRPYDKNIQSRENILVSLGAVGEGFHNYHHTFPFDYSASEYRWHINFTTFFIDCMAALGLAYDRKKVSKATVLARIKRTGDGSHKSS

[8] = AUC (0 to 24 hrs) in CD-1 mouse at 300 mg/kg, po; format: ADME, organism-based; parameters: time < 24 hr, dose 300 mg/kg, route oral; settings: plasma
Procedure, shortened: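 Male CD-1 mice received single daily oral gavage doses of 30, 100 or 300 mg/kg for 2 weeks. Plasma drug levels were determined on Day 13, and exposure was expressed as AUC(0–24 h).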

[9] = system: Mus musculus; assay: Toxicity in CD-1 mouse assessed as article related testes up to 300 mg/kg, po; format: organism-based, Testis; parameters: dose 300 mg/kg, route oral; settings: in vivo
[10] = system: Mus musculus; assay: Toxicity in CD-1 mouse assessed as eyes (corneal degeneration, inflammation) up to 300 mg/kg, po; format: organism-based, Cornea; parameters: dose 300 mg/kg, route oral; settings: in vivo
[11] = system: Mus musculus; assay: Toxicity in CD-1 mouse assessed as eyelid atrophy of sebaceous gland up to 300 mg/kg, po; format: organism-based; parameters: dose 300 mg/kg, route oral; settings: in vivo
[12] = system: Mus musculus; assay: Toxicity in CD-1 mouse assessed as skin atrophy of sebaceous gland up to 300 mg/kg, po; format: organism-based; parameters: dose 300 mg/kg, route oral; settings: in vivo
[13] = system: Mus musculus; assay: Toxicity in CD-1 mouse assessed as atrophy of the harderian and meibomian glands up to 300 mg/kg, po; format: organism-based; parameters: dose 300 mg/kg, route oral; settings: in vivo
[14] = system: Mus musculus; assay: Toxicity in CD-1 mouse assessed as lacrimation up to 300 mg/kg, po; format: organism-based; parameters: dose 300 mg/kg, route oral; settings: in vivo
[15] = system: Mus musculus; assay: Toxicity in CD-1 mouse assessed as ocular opacity up to 300 mg/kg, po; format: organism-based, Eye; parameters: dose 300 mg/kg, route oral; settings: in vivo
[16] = system: Mus musculus; assay: Toxicity in CD-1 mouse assessed as swelling of the lips up to 300 mg/kg, po; format: organism-based; parameters: dose 300 mg/kg, route oral; settings: in vivo
[17] = system: Mus musculus; assay: Toxicity in CD-1 mouse assessed as alopecia up to 300 mg/kg, po; format: organism-based; parameters: dose 300 mg/kg, route oral; settings: in vivo
[18] = system: Mus musculus; assay: Toxicity in CD-1 mouse assessed as peri-orbital swelling up to 300 mg/kg, po; format: organism-based; parameters: dose 300 mg/kg, route oral; settings: in vivo
[19] = system: Mus musculus; assay: Toxicity in mouse assessed as abnormalities in eyes at 30 mg/kg; format: organism-based; parameters: dose 30 mg/kg; settings: in vivo
[20] = Plasma concentration in AKR/J mouse at 30 mg/kg measured after 4 hrs; format: ADME, organism-based; parameters: dose 30 mg/kg
Procedure, shortened: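 Male AKR/J mice, 7 weeks old (n = 10/group) and fed a 10% kcal low-fat diet, were given oral doses of 1, 3, 10 or 30 mg/kg. Plasma was collected 4 h after dosing, and drug concentration in that plasma was measured.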

[21] = system: Mus musculus; assay: Toxicity in mouse assessed as abnormalities in skin at 30 mg/kg; format: organism-based; parameters: dose 30 mg/kg; settings: in vivo
[22] = system: Mus musculus; assay: Toxicity in CD-1 mouse assessed as meibomian gland (atrophy, squamous metaplasia) up to 300 mg/kg, po; format: organism-based; parameters: dose 300 mg/kg, route oral; settings: in vivo

- concentration at 6 h [1]: 2670 ng/g
- Kp at 6 h [2]: 13
- Cmax [3]: 1100 ng/g
- concentration at 6 h [4]: 210 ng/g
- IC50 [5]: 17 nM
- AUC [6]: 3464 ng·h/g
Compound: CC(=O)NCC(=O)N1CCC2(CC1)CCN(Cc1ccc(C(C)(C)C)cc1)c1ccccc1O2

- IC50 [5]: 830 nM
Compound: CC(=O)NCC(=O)N1CCC2(CC1)CCN(Cc1cccc(Cl)c1)c1ccccc1O2

- IC50 [5]: 1800 nM
Compound: COc1cccc(CN2CCC3(CCN(C(=O)CNC(C)=O)CC3)Oc3ccccc32)c1

- IC50 [5]: 680 nM
Compound: CC(=O)NCC(=O)N1CCC2(CC1)CCN(Cc1cccc(OC(F)(F)F)c1)c1ccccc1O2

- IC50 [5]: 32 nM
Compound: CC(=O)NCC(=O)N1CCC2(CC1)CCN(Cc1cccc(C(F)(F)F)c1)c1ccccc1O2

- IC50 [5]: 460 nM
Compound: CC(=O)NCC(=O)N1CCC2(CC1)CCN(Cc1ccc(F)cc1)c1ccccc1O2

- IC50 [5]: > 10000 nM
Compound: CC(=O)NCC(=O)N1CCC2(CC1)CCN(Cc1ccc(Cl)cc1)c1ccccc1O2

- IC50 [5]: > 10000 nM
Compound: CC(=O)NCC(=O)N1CCC2(CC1)CCN(Cc1ccccc1F)c1ccccc1O2

- IC50 [5]: 1200 nM
Compound: CC(=O)NCC(=O)N1CCC2(CC1)CCN(Cc1ccccc1Cl)c1ccccc1O2

- IC50 [5]: 1200 nM
Compound: CC(=O)NCC(=O)N1CCC2(CC1)CCN(Cc1ccccc1C)c1ccccc1O2

- IC50 [5]: 430 nM
Compound: CCc1ccccc1CN1CCC2(CCN(C(=O)CNC(C)=O)CC2)Oc2ccccc21

- IC50 [5]: 2900 nM
Compound: COc1ccccc1CN1CCC2(CCN(C(=O)CNC(C)=O)CC2)Oc2ccccc21

- IC50 [5]: > 10000 nM
Compound: CC(=O)NCC(=O)N1CCC2(CC1)CCN(Cc1cccc(F)c1)c1ccccc1O2

- IC50 [7]: 6400 nM
Compound: CC(=O)NCC(=O)N1CCC2(CC1)CCN(CCC(C)C)c1ccccc1O2

- IC50 [5]: 1200 nM
Compound: CC(=O)NCC(=O)N1CCC2(CC1)CCN(Cc1ccccc1)c1ccccc1O2

- IC50 [5]: > 10000 nM
Compound: CC(=O)NCC(=O)N1CCC2(CC1)CCN(CC(C)C)c1ccccc1O2

- IC50 [5]: > 10000 nM
Compound: CCCN1CCC2(CCN(C(=O)CNC(C)=O)CC2)Oc2ccccc21

- IC50 [5]: > 10000 nM
Compound: CC(=O)NCC(=O)N1CCC2(CC1)CCN(c1ccccc1)c1ccccc1O2

- IC50 [5]: 1600 nM
Compound: CC(=O)NCC(=O)N1CCC2(CC1)CCN(CCc1ccccc1)c1ccccc1O2

- IC50 [5]: 100 nM
Compound: COc1ccc(C(F)(F)F)c(C(=O)N2CCN(c3ccc(C(=O)NCCCc4ccccc4)cn3)CC2)c1

- IC50 [5]: 3 nM
Compound: O=C(O)Cn1nnc(-c2cc(N3CCC(Oc4ccccc4C(F)(F)F)CC3)no2)n1

- IC50 [5]: 261 nM
Compound: O=C(CO)Nc1ccc2ncn(Cc3ccc(Cl)c(Cl)c3)c(=O)c2c1

- AUC(0-t) at 24 h [8]: 216 µM·h
- concentration at 4 h [20]: 1780 ng/mL
- concentration at 6 h [1]: 529 ng/g
- Kp at 6 h [2]: 8
- Cmax [3]: 599 ng/g
- concentration at 6 h [4]: 66 ng/g
- IC50 [5]: < 4 nM
- AUC [6]: 1435 ng·h/g
Compound: CNC(=O)c1cccc(NC(=O)N2CCC(Oc3ccccc3Cl)CC2)c1
- Activity [9]: Non-toxic
- Activity [10]: Toxic
- Activity [11]: Toxic
- Activity [12]: Toxic
- Activity [13]: Toxic
- Activity [14]: Toxic
- Activity [15]: Toxic
- Activity [16]: Toxic
- Activity [17]: Toxic
- Activity [18]: Toxic
- Activity [19]: Non-toxic
- Activity [21]: Non-toxic
- Activity [22]: Toxic
